Source: ChEMBL document CHEMBL1122831, “Synthesis and structure-activity relationships of novel arylfluoroquinolone antibacterial agents” (1985)
Values after ≈ are worked out from the molar mass of the structure shown.

What was measured:
Type in all cases: functional
Escherichia coli = experiment: Minimum inhibition concentration in vitro determined against Escherichia coli juhl; details: Escherichia coli; read-out: MIC
Summary of the method: (§1)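 Agar dilution on brain-heart infusion (BHI) agar with twofold dilutions from a 2000 µg/mL stock, giving final test concentrations of 200-0.005 µg/mL. Organisms were grown overnight in BHI broth at 36 °C, and about 10⁴ organisms were inoculated per plate. Plates were incubated 18 h at 36 °C. MIC was the lowest concentration with no visible growth.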

Klebsiella aerogenes = experiment: Minimum inhibition concentration in vitro determined against Enterobacteri aerogenes ATCC 13048; summary of the method: as §1
Klebsiella pneumoniae = experiment: Minimum inhibition concentration in vitro determined against Klebsiella pneumoniae 8045; summary of the method: as §1
Pseudomonas aeruginosa [1] = experiment: Minimum inhibition concentration in vitro determined against Pseudomona aeruginosa 5007; summary of the method: as §1
Pseudomonas aeruginosa [2] = experiment: Minimum inhibition concentration in vitro determined against Pseudomona aeruginosa K799/WT; summary of the method: as §1
[3] = tested on: Staphylococcus epidermidis; experiment: Minimum inhibition concentration in vitro determined against Staphylococcus epidermidis 3519; summary of the method: as §1
Staphylococcus aureus [4] = experiment: Minimum inhibition concentration in vitro determined against Staphylococcus aureus ATCC 6538P; summary of the method: as §1
Streptococcus pyogenes = experiment: Minimum inhibition concentration in vitro determined against Streptococcus pyogenes 930; summary of the method: as §1
Staphylococcus aureus [5] = experiment: Minimum inhibition concentration in vitro determined against Staphylococcus aureus CMX 686B; summary of the method: as §1
Enterococcus faecium = experiment: Minimum inhibition concentration in vitro determined against Streptococcus faecium ATCC 8043; summary of the method: as §1
Acinetobacter = experiment: Minimum inhibition concentration in vitro determined against Acinetobacter sp CMX669; summary of the method: as §1

| Structure (SMILES) | MIC (Escherichia coli) | MIC (Klebsiella aerogenes) | MIC (Klebsiella pneumoniae) | MIC (Pseudomonas aeruginosa [1]) | MIC (Pseudomonas aeruginosa [2]) | MIC [3] | MIC (Staphylococcus aureus [4]) | MIC (Streptococcus pyogenes) | MIC (Staphylococcus aureus [5]) | MIC (Enterococcus faecium) | MIC (Acinetobacter) |
| --- | --- | --- | --- | --- | --- | --- | --- | --- | --- | --- | --- |
| O=C(O)c1cn(-c2ccc(F)cc2)c2cc(N3CCC(O)C3)c(F)cc2c1=O (stereo not given) | 0.2 µg/mL (≈ 0.518 µM) | 0.78 µg/mL (≈ 2.02 µM) | 0.2 µg/mL (≈ 0.518 µM) | 3.1 µg/mL (≈ 8.02 µM) | 3.1 µg/mL (≈ 8.02 µM) | 0.2 µg/mL (≈ 0.518 µM) | < 0.1 µg/mL | 1.56 µg/mL (≈ 4.04 µM) | < 0.1 µg/mL | 1.56 µg/mL (≈ 4.04 µM) | 0.39 µg/mL (≈ 1.01 µM) |
| CN1CCN(c2cc3c(cc2F)c(=O)c(C(=O)O)cn3-c2ccc(Br)cc2)CC1 | 6.2 µg/mL (≈ 13.5 µM) | 12.5 µg/mL (≈ 27.2 µM) | 3.1 µg/mL (≈ 6.73 µM) | 50 µg/mL (≈ 109 µM) | 25 µg/mL (≈ 54.3 µM) | 3.1 µg/mL (≈ 6.73 µM) | 3.1 µg/mL (≈ 6.73 µM) | 50 µg/mL (≈ 109 µM) | 3.1 µg/mL (≈ 6.73 µM) | 100 µg/mL (≈ 217 µM) | 12.5 µg/mL (≈ 27.2 µM) |
| CC(=O)N1CCN(c2cc3c(cc2F)c(=O)c(C(=O)O)cn3-c2ccc(F)cc2)CC1 | 1.56 µg/mL (≈ 3.65 µM) | 3.1 µg/mL (≈ 7.25 µM) | 1.56 µg/mL (≈ 3.65 µM) | 12.5 µg/mL (≈ 29.2 µM) | 12.5 µg/mL (≈ 29.2 µM) | 0.78 µg/mL (≈ 1.82 µM) | 0.2 µg/mL (≈ 0.468 µM) | 1.56 µg/mL (≈ 3.65 µM) | 0.2 µg/mL (≈ 0.468 µM) | 3.1 µg/mL (≈ 7.25 µM) | 12.5 µg/mL (≈ 29.2 µM) |
| Cc1cccc(C)c1-n1cc(C(=O)O)c(=O)c2cc(F)c(N3CCN(C)CC3)cc21 | > 100 µg/mL | > 100 µg/mL | > 100 µg/mL | > 100 µg/mL | > 100 µg/mL | > 100 µg/mL | > 100 µg/mL | > 100 µg/mL | > 100 µg/mL | > 100 µg/mL | > 100 µg/mL |
| O=C(O)c1cn(-c2ccc(F)cc2)c2cc(N3CCCC3)c(F)cc2c1=O | 0.78 µg/mL (≈ 2.11 µM) | 0.78 µg/mL (≈ 2.11 µM) | 0.39 µg/mL (≈ 1.05 µM) | 1.56 µg/mL (≈ 4.21 µM) | 1.56 µg/mL (≈ 4.21 µM) | 0.2 µg/mL (≈ 0.54 µM) | 0.1 µg/mL (≈ 0.27 µM) | 0.78 µg/mL (≈ 2.11 µM) | 0.1 µg/mL (≈ 0.27 µM) | 0.78 µg/mL (≈ 2.11 µM) | 0.78 µg/mL (≈ 2.11 µM) |
| Cc1ccccc1-n1cc(C(=O)O)c(=O)c2cc(F)c(N3CCN(C)CC3)cc21 | 1.56 µg/mL (≈ 3.95 µM) | 3.1 µg/mL (≈ 7.84 µM) | 1.56 µg/mL (≈ 3.95 µM) | 25 µg/mL (≈ 63.2 µM) | 12.5 µg/mL (≈ 31.6 µM) | 3.1 µg/mL (≈ 7.84 µM) | 3.1 µg/mL (≈ 7.84 µM) | 50 µg/mL (≈ 126 µM) | 3.1 µg/mL (≈ 7.84 µM) | 50 µg/mL (≈ 126 µM) | 1.56 µg/mL (≈ 3.95 µM) |
| CN1CCN(c2cc3c(cc2F)c(=O)c(C(=O)O)cn3-c2cccc(F)c2)CC1 | 6.2 µg/mL (≈ 15.5 µM) | 6.2 µg/mL (≈ 15.5 µM) | 3.1 µg/mL (≈ 7.76 µM) | 50 µg/mL (≈ 125 µM) | 50 µg/mL (≈ 125 µM) | 12.5 µg/mL (≈ 31.3 µM) | 12.5 µg/mL (≈ 31.3 µM) | 25 µg/mL (≈ 62.6 µM) | 12.5 µg/mL (≈ 31.3 µM) | 50 µg/mL (≈ 125 µM) | 50 µg/mL (≈ 125 µM) |
| CCC(=O)N1CCN(c2cc3c(cc2F)c(=O)c(C(=O)O)cn3-c2ccc(F)cc2)CC1 | 1.56 µg/mL (≈ 3.53 µM) | 3.1 µg/mL (≈ 7.02 µM) | 0.78 µg/mL (≈ 1.77 µM) | 12.5 µg/mL (≈ 28.3 µM) | 12.5 µg/mL (≈ 28.3 µM) | 0.78 µg/mL (≈ 1.77 µM) | 0.2 µg/mL (≈ 0.453 µM) | 1.56 µg/mL (≈ 3.53 µM) | 0.2 µg/mL (≈ 0.453 µM) | 6.2 µg/mL (≈ 14 µM) | 6.2 µg/mL (≈ 14 µM) |
| O=C1CN(c2cc3c(cc2F)c(=O)c(C(=O)O)cn3-c2ccc(F)cc2)CCN1 | 0.39 µg/mL (≈ 0.977 µM) | 1.56 µg/mL (≈ 3.91 µM) | 0.39 µg/mL (≈ 0.977 µM) | 6.2 µg/mL (≈ 15.5 µM) | 3.1 µg/mL (≈ 7.76 µM) | 0.78 µg/mL (≈ 1.95 µM) | 0.2 µg/mL (≈ 0.501 µM) | 0.78 µg/mL (≈ 1.95 µM) | 0.39 µg/mL (≈ 0.977 µM) | 1.56 µg/mL (≈ 3.91 µM) | 12.5 µg/mL (≈ 31.3 µM) |
| CN(C)C1CCN(c2cc3c(cc2F)c(=O)c(C(=O)O)cn3-c2ccc(F)cc2)CC1 | 0.39 µg/mL (≈ 0.912 µM) | 0.78 µg/mL (≈ 1.82 µM) | 0.39 µg/mL (≈ 0.912 µM) | 3.1 µg/mL (≈ 7.25 µM) | 3.1 µg/mL (≈ 7.25 µM) | 0.78 µg/mL (≈ 1.82 µM) | 0.39 µg/mL (≈ 0.912 µM) | 1.56 µg/mL (≈ 3.65 µM) | 0.39 µg/mL (≈ 0.912 µM) | 3.1 µg/mL (≈ 7.25 µM) | 0.78 µg/mL (≈ 1.82 µM) |
